Experimental findings from ChEMBL document CHEMBL3045357, “DNA adducts as biomarkers for oxidative and genotoxic stress from pesticides in crop plants” (J Agric Food Chem, 2008) are described below.

Common to all, as to type: organism-based
Holding throughout (conditions): in vivo, other, 336 h

Series [1] has as its system Glycine max. Kind of series: Genotoxicity in Glycine max (soybean) exposed to compound through spray 4 times over 2 weeks assessed as relative adduct level A3 measured per 10^9 nucleotides using HX-dG internal standard using [32P]labeling based autoradiography relative to untreated control. In a few lines:
(§1)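 Plants (2–6 weeks grown), groups of 2–4, sprayed 4 times over 2 weeks with formulations diluted per label (chlorothalonil 1:256, carbaryl 1:64 in water); controls water-sprayed. DNA from 1 g leaf via DNeasy Maxi kit. 10 µg DNA digested with micrococcal nuclease/spleen phosphodiesterase (4 h, 37 °C), NP1-enriched (45 min, 37 °C), labelled with [γ-32P]ATP/T4 kinase (45 min, 37 °C).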

Series [2] deals with Glycine max. Nature of the series: Genotoxicity in Glycine max (soybean) exposed to compound through spray 4 times over 2 weeks assessed as relative adduct level A3 measured per 10^9 nucleotides using [32P]labeling based autoradiography relative to untreated control. In a few lines:
as §1

The test system of series [3] is Glycine max. Nature of the series: Genotoxicity in Glycine max (soybean) exposed to compound through spray 4 times over 2 weeks assessed as relative adduct level A2 measured per 10^9 nucleotides using [32P]labeling based autoradiography relative to untreated control. The method, boiled down:
as §1

For series [4], the system named is Glycine max. Nature of the series: Genotoxicity in Glycine max (soybean) exposed to compound through spray 4 times over 2 weeks assessed as relative adduct level A1 measured per 10^9 nucleotides using [32P]labeling based autoradiography relative to untreated control. In a few lines: as §1
Series [5] has as its system Glycine max. Nature of the series: Genotoxicity in Glycine max (soybean) exposed to compound through spray 4 times over 2 weeks assessed as HNE-dG adducts using [32P]labeling based autoradiography (reference value: 34 cpm). The method, boiled down: as §1
Series [6] relates to Glycine max. Kind of series: Genotoxicity in Glycine max (soybean) exposed to compound through spray 4 times over 2 weeks assessed as relative adduct level A2 measured per 10^9 nucleotides using HX-dG internal standard using [32P]labeling based autoradiography relative to untreated control. In a few lines:
as §1

In series [7] the test system is Glycine max. Kind of series: Genotoxicity in Glycine max (soybean) exposed to compound through spray 4 times over 2 weeks assessed as relative adduct level A1 measured per 10^9 nucleotides using HX-dG internal standard using [32P]labeling based autoradiography relative to untreated control. In a few lines: as §1
Series [8] deals with Glycine max. Kind of series: Genotoxicity in Glycine max (soybean) exposed to compound through spray 4 times over 2 weeks assessed as HX-dG adducts using [32P]labeling based autoradiography. The method, boiled down:
as §1

The subject of series [9] is Glycine max. Kind of series: Genotoxicity in Glycine max (soybean) exposed to compound through spray 4 times over 2 weeks assessed as HNE-dG adducts measured per 10^9 nucleotides using [32P]labeling based autoradiography (reference value: 2 no unit). In a few lines:
as §1

Series [10] concerns Glycine max. Nature of the series: Genotoxicity in Glycine max (soybean) exposed to compound through spray 4 times over 2 weeks assessed as HX-dG adducts measured per 10^9 nucleotides using [32P]labeling based autoradiography. The method, boiled down:
as §1

The test system of series [11] is Glycine max. Kind of series: Genotoxicity in Glycine max (soybean) exposed to compound through spray 4 times over 2 weeks assessed as relative adduct level A5 measured per 10^9 nucleotides using HX-dG internal standard using [32P]labeling based autoradiography relative to untreated control. In a few lines:
as §1

Series [12] has as its system Glycine max. Kind of series: Genotoxicity in Glycine max (soybean) exposed to compound through spray 4 times over 2 weeks assessed as relative adduct level A4 measured per 10^9 nucleotides using HX-dG internal standard using [32P]labeling based autoradiography relative to untreated control. In a few lines: as §1
In series [13] the test system is Glycine max. Nature of the series: Genotoxicity in Glycine max (soybean) exposed to compound through spray 4 times over 2 weeks assessed as relative adduct level A5 measured per 10^9 nucleotides using [32P]labeling based autoradiography relative to untreated control. In a few lines: as §1
For series [14], the system named is Glycine max. Nature of the series: Genotoxicity in Glycine max (soybean) exposed to compound through spray 4 times over 2 weeks assessed as relative adduct level A4 measured per 10^9 nucleotides using [32P]labeling based autoradiography relative to untreated control. In a few lines:
as §1

Series [15] has as its system Glycine max. Nature of the series: Genotoxicity in Glycine max (soybean) exposed to compound through spray 4 times over 2 weeks assessed as relative adduct level A6 measured per 10^9 nucleotides using HX-dG internal standard using [32P]labeling based autoradiography relative to untreated control. The method, boiled down: as §1
Series [16] has as its system Glycine max. Kind of series: Genotoxicity in Glycine max (soybean) exposed to compound through spray 4 times over 2 weeks assessed as relative adduct level A6 measured per 10^9 nucleotides using [32P]labeling based autoradiography relative to untreated control. In a few lines: as §1

On to `CC(C)[C@H](C(=O)O[C@H](C#N)c1cccc(Oc2ccccc2)c1)c1ccc(Cl)cc1`, for which the Activity in the series on Glycine max [1] was 7857 cpm; in the series on Glycine max [2], 154; in the series with Glycine max [3], 49; in the series with Glycine max [4], 26; in the series on Glycine max [5] it was 3062 cpm; in the series on Glycine max [6], 2477 cpm. Besides, the Activity with Glycine max [7] amounted to 1344 cpm; in the series with Glycine max [8], 8264 cpm; in the series with Glycine max [9], 60; in the series on Glycine max [10], 215.
In the case of `CNC(=O)Oc1cccc2ccccc12` [CARBARIL], the Activity in the series on Glycine max [11] came to 2767 cpm; in the series with Glycine max [12] it was 773 cpm; in the series with Glycine max [1], 809 cpm; in the series on Glycine max [13], 54; with Glycine max [14], 15; in the series on Glycine max [2] it was 16. Besides, the Activity with Glycine max [3] stood at 11; in the series with Glycine max [4], 11; with Glycine max [5], 2956 cpm; with Glycine max [6], 571 cpm; with Glycine max [7] it was 569 cpm; in the series on Glycine max [8], 6310 cpm. The results for the Activity with Glycine max [9] and in the series on Glycine max [10] were 58 and 164, respectively.
As to `CCOP(=S)(OCC)Oc1cc(C)nc(C(C)C)n1` [DIMPYLATE], the Activity with Glycine max [15] was 1396 cpm; with Glycine max [11], 341 cpm; in the series with Glycine max [12], 927 cpm; in the series on Glycine max [1] it was 1377 cpm; in the series on Glycine max [16] it was 27; in the series with Glycine max [13] it was 7. For the same molecule, the Activity in the series with Glycine max [14] is given as 18; in the series with Glycine max [2] it was 27; in the series on Glycine max [3], 49; in the series on Glycine max [4] it was 1; in the series with Glycine max [5], 1679 cpm; in the series on Glycine max [6] it was 2483 cpm. For the same molecule, the Activity is on record as 46 cpm in the series on Glycine max [7], 1823 cpm with Glycine max [8], 33 in the series with Glycine max [9] and 47 in the series on Glycine max [10].
